The text below walks through data of PMC2861555 (International journal of radiation biology, 2009).

One series concerns rats. The conditions noted are these: ref Bergeron et al., cited from earlier work.
Series [1] is classed as in vivo, rat. The conditions noted are these: for Bile/Urine (%): bile share of U excretion / Bile/Urine (%): urine share of U excretion / % Administered Dose Excreted: 24 h; for % Administered Dose Excreted: bile + urine; for Renal Conc.: kidneys removed 24 h post-metal; for Kidney U Conc. / Liver U Conc. / Lung U Conc. / Spleen U Conc. / Bone (femur) U Conc.: tissue 24 h post-metal; for Bone (femur) U Conc.: bone + bone marrow.

A short description of series [2]: Multiple dose chelator administration in non-bile duct-cannulated. It is filed as in vivo, rat. The conditions noted are these: for % Administered Dose Excreted / Total U Excretion: urine + feces. A digest of the protocol: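 Intact rats got uranyl acetate 1 mg U kg−1 s.c. (left flank), then test compound or DTPA 300 µmol kg−1 s.c. (right flank) immediately and at 24-h intervals (4 doses). Rats were caged singly with chow and water ad libitum. Urine and feces were collected every 24 h. Kidneys and other tissues were taken 24 h after the last dose. Uranium was measured by ICP-MS in triplicate; data are mean ± SEM.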

[3] abbreviates: single dose 150 µmol kg^−1 SC, 24 h post-metal.
Setting [4] is: single dose 300 µmol kg^−1 PO, 24 h post-metal.
Setting [5] is: 24 h after last of 4 daily s.c. doses of 300 µmol kg^−1.
Setting [6] is: Day 1, 300 µmol kg^−1 s.c. daily x 4.
Setting [7] is: Day 2, 300 µmol kg^−1 s.c. daily x 4.
The mark [8] stands for this setting: Day 3, 300 µmol kg^−1 s.c. daily x 4.
Setting [9] is: Day 4, 300 µmol kg^−1 s.c. daily x 4.

Like-named read-outs stand apart in the source and are kept apart here. Marks after values point to notes of the source that are not given here.

Consider `C[C@]1(C(=O)O)CSC(c2ncccc2O)=N1` [DFT, (S)-4,5-dihydro-2-(3-hydroxy-2-pyridinyl)-4-methyl-4-thiazolecarboxylic acid, reference compound], for which, in the series with rats (rats, 1993), the nephrotoxicity result is “severe nephrotoxicity”.

Take `O=C(O)CN(CCN(CC(=O)O)CC(=O)O)CCN(CC(=O)O)CC(=O)O` [DTPA, Diethylenetriaminepentaacetic acid, reference compound]: the “renal share of actinide excretion” value in series [1] (route of actinide excretion, dose and route of chelator not stated at this place) came out at 100%. In series [1] (single dose 150 µmol kg^−1 SC), the “Bile/Urine (%): bile share of U excretion” value (shortened to “Bile/Urine (%): bile share”) worked out at 2%, the “Bile/Urine (%): urine share of U excretion” value (from here on “Bile/Urine (%): urine share”) was 98%, the “% Administered Dose Excreted” value was found to be 27.6% and the “Renal Conc.” value is 47 ± 9 ^b µg g^−1. Moreover, in series [1] (single dose 150 µmol kg^−1 SC), the “Kidney U Conc.” value is listed as 47 ± 9 ^b µg g^−1, the “Liver U Conc.” value is recorded as 0.1 ± 0.0 ^b µg g^−1, the “Lung U Conc.” value was 0.07 ± 0.01 ^b µg g^−1 and the “Spleen U Conc.” value is on record as 0.15 ± 0.05 ^b µg g^−1. For the same compound, the “Bone (femur) U Conc.” value in series [1] (single dose 150 µmol kg^−1 SC) stood at 3.1 ± 1.1 µg/g. Further, the “Reduction (%) of renal uranium vs control” value (from here on “Reduction (%)”) in series [1] (setting [3]) is 44%. Further, in series [1] (single dose 300 µmol kg^−1 PO), the “Bile/Urine (%): bile share” value is 0%, the “Bile/Urine (%): urine share” value is 100%, the “% Administered Dose Excreted” value was 21.2% and the “Renal Conc.” value is listed as 54 ± 11 ^b µg g^−1. Moreover, in series [1] (single dose 300 µmol kg^−1 PO), the “Kidney U Conc.” value is 54 ± 11 ^b µg g^−1, the “Liver U Conc.” value turned out to be 0.2 ± 0.0 µg/g, the “Lung U Conc.” value was 0.10 ± 0.02 ^b µg g^−1 and the “Spleen U Conc.” value is 0.13 ± 0.03 ^b µg g^−1. Moreover, the “Bone (femur) U Conc.” value in series [1] (single dose 300 µmol kg^−1 PO) was determined as 4.3 ± 1.3 µg/g. Moreover, the “Reduction (%)” value in series [1] (setting [4]) came to 36%. In series [2] (setting [5]), the “Reduction (%)” value stood at 39% and the “Renal Conc.” value is 19 ± 2 ^c µg g^−1. In series [2] (setting [6]), the “Fecal U Excretion” value was determined as 30 ± 19 µg/kg, the “% Administered Dose Excreted” value turned out to be 41.0% and the “Total U Excretion” value was 410 ± 56 µg/kg. The “Urine U Excretion” value in series [2] (Day 1, 300 µmol kg^−1 s.c. daily x 4, first dose immediately post-U) came to 380 ± 55 µg/kg. In addition, in series [2] (setting [7]), the “Fecal U Excretion” value turned out to be 13 ± 9 µg/kg, the “Urine U Excretion” value was 43 ± 11 µg/kg, the “% Administered Dose Excreted” value was determined as 5.6% and the “Total U Excretion” value is 56 ± 16 ^c µg kg^−1. Moreover, in series [2] (setting [8]), the “Fecal U Excretion” value was 13 ± 5 µg/kg, the “Urine U Excretion” value came to 29 ± 6 µg/kg, the “% Administered Dose Excreted” value was found to be 4.2% and the “Total U Excretion” value is 42 ± 5 µg/kg. In addition, in series [2] (setting [9]), the “Fecal U Excretion” value came to 9 ± 5 µg/kg, the “Urine U Excretion” value stood at 14 ± 3 µg/kg, the “% Administered Dose Excreted” value is given as 2.3% and the “Total U Excretion” value was determined as 23 ± 3 µg/kg. Besides, the “administered dose of uranium excreted at the end of four days (urine + feces)” value in series [2] (cumulative over 4 days, 300 µmol kg^−1 s.c. daily x 4) stood at 53%.

For `COCCOCCOCCOc1cccc(C2=N[C@@](C)(C(=O)O)CS2)c1O` [compound 10, (S)-4,5-dihydro-2-[2-hydroxy-3-(3,6,9-trioxadecyloxy)phenyl]-4-methyl-4-thiazolecarboxylic acid], in series [1] (single dose 150 µmol kg^−1 SC), the “Bile/Urine (%): bile share” value is given as 55%, the “Bile/Urine (%): urine share” value worked out at 45%, the “% Administered Dose Excreted” value is 31.6% and the “Renal Conc.” value is 33 ± 8 ^b µg g^−1. In series [1] (single dose 150 µmol kg^−1 SC), the “Kidney U Conc.” value is on record as 33 ± 8 ^b µg g^−1, the “Liver U Conc.” value is 1.2 ± 0.6 ^c µg g^−1, the “Lung U Conc.” value is 0.09 ± 0.02 ^b µg g^−1 and the “Spleen U Conc.” value is given as 0.21 ± 0.01 ^c µg g^−1. For the same compound, in series [1] (single dose 150 µmol kg^−1 SC), the “Bone (femur) U Conc.” value came to 3.4 ± 0.1 µg/g. For the same compound, in series [1] (setting [3]), the “Reduction (%)” value was determined as 61%. For the same compound, the “Reduction (%)” value in series [1] (setting [4]) turned out to be 62%. Moreover, in series [1] (single dose 300 µmol kg^−1 PO), the “% Administered Dose Excreted” value is given as 25.7%, the “Renal Conc.” value is reported as 32 ± 20 ^b µg g^−1, the “Kidney U Conc.” value was 32 ± 20 ^b µg g^−1 and the “Liver U Conc.” value is recorded as 0.7 ± 0.4 ^c µg g^−1. In series [1] (single dose 300 µmol kg^−1 PO), the “Lung U Conc.” value was 0.13 ± 0.04 µg/g, the “Spleen U Conc.” value was determined as 0.16 ± 0.05 µg/g and the “Bone (femur) U Conc.” value was found to be 3.1 ± 1.1 µg/g. Besides, in series [1] (single dose 300 µmol kg^−1 SC), the “Bile/Urine (%): bile share” value was 79%, the “Bile/Urine (%): urine share” value is on record as 21%, the “% Administered Dose Excreted” value was determined as 31.4% and the “Renal Conc.” value is reported as 13 ± 6 ^b µg g^−1. Further, in series [1] (single dose 300 µmol kg^−1 SC), the “Kidney U Conc.” value is listed as 13 ± 6 ^b µg g^−1, the “Liver U Conc.” value was 0.8 ± 0.2 ^c µg g^−1, the “Lung U Conc.” value was 0.08 ± 0.02 ^b µg g^−1 and the “Spleen U Conc.” value is 0.18 ± 0.03 µg/g. Further, the “Bone (femur) U Conc.” value in series [1] (single dose 300 µmol kg^−1 SC) was 2.3 ± 0.6 ^b µg g^−1. The “Reduction (%)” value in series [1] (single dose 300 µmol kg^−1 SC, 24 h post-metal) stood at 85%. Besides, the “reduction of bone actinide content vs control” value in series [1] (single dose 300 µmol kg^−1 s.c., femur, 24 h post-metal) is reported as 36%. For the same compound, in the series with rats (2008), the nephrotoxicity result is on record as “did not present with any nephrotoxicity”.
